Assay results reported in ChEMBL document CHEMBL3098050, “Stereoselective total synthesis of a novel regiomer of herbarumin I and its cytotoxic and antimicrobial activities” (Bioorg Med Chem Lett, 2014).
≈ marks a conversion by molar mass, not a printed value.

Assays:
Raoultella planticola = test: Antimicrobial activity against Klebsiella planticola MTCC 530 after 18 hrs by microtitre broth dilution method; type: functional; conditions: MTCC 530, 18 h
Outline: (§1)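 Microtiter broth dilution; MIC per pathogen taken from four individual observations; ciprofloxacin as bacterial positive control.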

Bacillus subtilis = test: Antimicrobial activity against Bacillus subtilis MTCC 121 after 18 hrs by microtitre broth dilution method; type: functional; conditions: MTCC 121, 18 h; outline: as §1
Staphylococcus aureus = test: Antimicrobial activity against Staphylococcus aureus MTCC 96 after 18 hrs by microtitre broth dilution method; type: functional; conditions: MTCC 96, 18 h; outline: as §1
COLO 205 = test: Cytotoxicity against human COLO205 cells by MTT assay; type: functional, cell-based
Outline: (§2)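 MTT read-out (Mosmann method); absorbance dose–response curves plotted and IC50 calculated from them; each cell line's value is the mean of two independent experiments; doxorubicin as positive control.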

HepG2 = test: Cytotoxicity against human HepG2 cells by MTT assay; type: functional, cell-based; outline: as §2
DU-145 = test: Cytotoxicity against human DU145 cells by MTT assay; type: functional, cell-based; outline: as §2
MDA-MB-231 = test: Cytotoxicity against human MDA-MB-231 cells by MTT assay; type: functional, cell-based; outline: as §2
A549 = test: Cytotoxicity against human A549 cells by MTT assay; type: functional, cell-based; outline: as §2
Pseudomonas aeruginosa = test: microbe, parasite or virus in culture; conditions: MTCC 2453, 18 h
Escherichia coli = test: microbe, parasite or virus in culture; conditions: MTCC 739, 18 h

Row | SMILES | MIC (Raoultella planticola) | MIC (Bacillus subtilis) | MIC (Staphylococcus aureus) | IC50 (COLO 205) | IC50 (HepG2) | IC50 (DU-145) | IC50 (MDA-MB-231) | IC50 (A549) | MIC (Pseudomonas aeruginosa) | MIC (Escherichia coli)
1 | CCC[C@H]1OC(=O)[C@H](O)CC/C=C/C[C@@H]1O | 15.6 mg/L (≈ 68.3 µM) | 15.6 mg/L (≈ 68.3 µM) | 7.8 mg/L (≈ 34.2 µM) | 5.1 µM | 9.1 µM | 8.9 µM | 6.2 µM | 8.1 µM |  | 
2 | COc1cccc2c1C(=O)c1c(O)c3c(c(O)c1C2=O)C[C@@](O)(C(=O)CO)C[C@@H]3O[C@H]1C[C@H](N)[C@H](O)[C@H](C)O1 [DOXORUBICIN] |  |  |  | 0.5 µM |  | 0.6 µM |  |  |  | 
3 | O=C(O)c1cn(C2CC2)c2cc(N3CCNCC3)c(F)cc2c1=O [CIPROFLOXACIN] | 0.9 mg/L (≈ 2.72 µM) | 0.9 mg/L (≈ 2.72 µM) | 0.9 mg/L (≈ 2.72 µM) |  |  |  |  |  | 0.9 mg/L (≈ 2.72 µM) | 0.9 mg/L (≈ 2.72 µM)
